Only a sample is shown.
Apaf1 activ: activates human Apaf-1 apoptosome; O14727; Apaf-1 apoptosome caspase-3 activation, DEVD-Rh110 fluorescence; hits give low values; activity change, negative = activation, % at 20 µM; 0.31% of 330,000 active; AID 489031;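 active = activity change at or below -40% at 20 µM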
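system = biochemical Apaf-1 apoptosome reconstitution | buffer or medium = 20 mM HEPES pH 7.5 with CHAPS, BSA | also added = dATP and cytochrome c as apoptosome triggers, (Z-DEVD)2-Rh110 substrate | incubation = 30 min compound preincubation and 50 min reaction, both room temperature | measured by = fluorescence, 540 nm emission, 480 nm excitation | read-out basis = Caspase-3 cleavage activity downstream of Apaf-1 activation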
Rh110 interf act: Rh110 signal interference in Apaf-1 activator counter-screen; shares compounds with Apaf1 activ; Rh110 fluorescence interference, quenched caspase reaction, Ex480/Em540; fluorescence interference (activity change), % at 20 µM, hits read low; 980 tested, under 10 active;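 active = mean activity change at or below -40% when tested at 20 µM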
Apaf-1 act conf: Apaf-1 (human) activation, single-dose confirmed. shares compounds with Apaf1 activ. reconstituted apoptosome caspase-3 activity, DEVD-Rh110 fluorescence; hits give low values. activity change, negative = activation, % at 20 µM. 5% of 980 active. AID 504617;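 active = mean activity change at or below -40%, meaning activation of 40% or more, at 20 µM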
Large screens that a line does not name were inactive (follow-up assays come after a bar, where shown).

Cn1nccc1C(=O)N1CCN(C23CC4CC(CC(C4)C2)C3)CC1	Apaf1 activ -56 | Rh110 interf act inactive | Apaf-1 act conf inactive
COc1ccc(C(C)(C)C)cc1NC(=O)CNc1cccc2ccccc12	none
COC(=O)CCC(=O)OC1(C)C(=O)C2=CN(C3CCCC3)C(c3ccc(OC)cc3)=CC2=C(Br)C1=O (stereo not given)	none
CC(=O)OCCCNc1cc(Sc2nc3ccccc3s2)c2nonc2c1[N+](=O)[O-]	none
O=c1[nH]c(N2CCOCC2)cc2ccccc12	none
C#CCOCCOCCOCCNc1nc(N2CCN(C(=O)CCCCCCCCCCNC(=O)Cn3cc(C[C@@H](C)O)nn3)CC2)nc(N2CCN(C(=O)CCCCCCCCCCNC(=O)[C@H](CCCCN)n3cc(C[C@@H](C)CC)nn3)CC2)n1	none
COc1cc(OC)cc(-c2sc3ccc(OC)cc3c2C#CC2(N)CCCCC2)c1	none
CCN1CCN(S(=O)(=O)c2ccc(Cl)c(C(=O)N(C)Cc3cccs3)c2)CC1	none
CC1=NN(c2ccc(N)cc2)C(=O)C1	none
CC(C)OCCCNC1=C(Cl)C(=O)c2ccccc2C1=O	none
C[C@@H](CN1CCC[C@H]1CN1C(N)=NC[C@@H]1Cc1ccccc1)N1C[C@@H](Cc2ccccc2)N(CCc2ccc(Cl)c(Cl)c2)C1=N	none
COc1cc(C(=O)NC(C)c2ccc(-n3ccnc3)cc2)cc(OC)c1C (stereo not given)	none
Cc1noc(C)c1COc1ccccc1C(=O)N1CCN(c2cccc(Cl)c2)CC1	none
COc1ccc(CCN(C)C(=O)c2cccc(S(=O)(=O)NCc3ccccc3)c2)cc1OC	none
O=C(OCc1nnc(-c2ccccc2)o1)c1ccc([N+](=O)[O-])s1	none
Nc1cccc2cnccc12	none
O=C1C(=O)c2c(C(=O)c3ccccc3)coc2-c2ccccc21	none
COc1cccc(CNC(=O)CN2C(=O)COc3ccc(S(=O)(=O)N4CCCC4)cc32)c1	Apaf1 activ -82 | Rh110 interf act inactive | Apaf-1 act conf inactive
CCCCC(CC)CN=C(N)NC(N)=NCCCCCCN=C(N)NC(N)=NCC(CC)CCCC (stereo not given)	none
C#CCOCCOCCOCCNc1nc(N2CCN(C(=O)[C@H](Cc3ccc(O)cc3)n3cc([C@@H](N)C(C)CC)nn3)CC2)nc(N2CCN(C(=O)[C@H](Cc3cc4ccccc4[nH]3)n3cc([C@@H](N)Cc4ccc(O)cc4)nn3)CC2)n1 (stereo not given in full)	none
COc1ccc(C2CC(=O)Oc3c(C(CCN4CCCC(C)C4)c4ccc(N(C)C)cc4)c(OC)cc(OC)c32)cc1 (stereo not given)	none
O=C1OC(Nc2cc(Br)cc3cccnc23)c2ccccc21 (stereo not given)	none
COCCNc1nc2nonc2nc1N(C)Cc1cccc2cnccc12	Apaf1 activ -346 | Rh110 interf act inactive | Apaf-1 act conf inactive
CCn1c(SCC(=O)c2ccc(F)cc2)nnc1-c1ccoc1C	Apaf1 activ -223.2 | Rh110 interf act inactive | Apaf-1 act conf inactive
Cc1ccn2c(NC3CCCCC3)c(-c3cccc(SC4CCCCC4)c3)nc2c1	none
O=C1Cc2cc([N+](=O)[O-])ccc2N1c1c(Cl)cccc1Cl	none
COc1cccc(-c2sc3ccc(OC)cc3c2-c2ccc(OCCN3CCCC3)cc2)c1	none
COc1cc([N+](=O)[O-])cc(/C=N/NC(=O)C(C)Nc2cccc3ccccc23)c1O (stereo not given)	none
Cc1ccc(S(=O)(=O)N(C)c2ccccc2C(=O)NC2CCCC2)cc1	Apaf1 activ -59 | Rh110 interf act inactive | Apaf-1 act conf inactive
COC(=O)CCC(=O)OC1(C)C(=O)C2=CN(C(CO)CO)C(c3ccc(OC)cc3)=CC2=C(Br)C1=O (stereo not given)	none
CCCCNC1=CC(=O)C(=O)c2ccccc21	none
CN1CCN(c2ccc(S(=O)(=O)N3CCCCC3)cc2NC(=O)c2ccc3ccccc3c2)CC1	Apaf1 activ -155 | Rh110 interf act inactive | Apaf-1 act conf inactive
CC(=O)c1ccc(NC(=O)CSc2cn[nH]n2)cc1	Apaf1 activ -294 | Rh110 interf act inactive | Apaf-1 act conf inactive
COc1ccc(N2CC(C(=O)N/N=C/c3cc([N+](=O)[O-])ccc3O)CC2=O)cc1 (stereo not given)	Apaf1 activ -318 | Rh110 interf act inactive | Apaf-1 act conf inactive
O=C(Cc1cc(=O)[nH][nH]1)N/N=C/c1c(Cl)cccc1Cl	none
Cc1ccc(SCC(=O)Nc2nccs2)cc1	Apaf1 activ -524 | Rh110 interf act inactive | Apaf-1 act conf inactive
CCn1cc(C(=O)NCCCOC)c(=O)c2cc(S(=O)(=O)N(C)C)ccc21	Apaf1 activ -303 | Rh110 interf act inactive | Apaf-1 act conf inactive
COC(=O)c1cccnc1-n1c(=O)c2cccnc2n(Cc2cccc([N+](=O)[O-])c2)c1=O	Apaf1 activ -65 | Rh110 interf act inactive | Apaf-1 act conf inactive
O=C(O)c1ccc(NC2=C(N3CCOCC3)C(=O)c3ccccc3C2=O)cc1	none
CCN1CCN(C2=C(NS(=O)(=O)c3ccc(NC(C)=O)cc3)C(=O)c3ccccc3C2=O)CC1	none
CSc1ccc(/C=N/NC(=O)CNc2cccc3ccccc23)cc1	none
COc1ccc2c(c1)Cc1sc(NC(=O)c3ccccc3)nc1-2	none
OC(c1ccccc1)c1cccnc1 (stereo not given)	Apaf1 activ -54 | Rh110 interf act inactive | Apaf-1 act conf inactive
CCOC12NC(=O)CC(=O)N1C(c1ccccc1)=CS2 (stereo not given)	Apaf1 activ -294 | Rh110 interf act inactive | Apaf-1 act conf inactive
COc1ccc(CCN2C(=O)C3C4CC(C5C(C(=O)NN)=NOC45)C3C2=O)cc1OC (stereo not given)	Apaf1 activ -312 | Rh110 interf act inactive | Apaf-1 act conf inactive
Cc1ccc(N2C(=O)[C@@H]3[C@H](C2=O)C2c4ccccc4C=CN2[C@@H]3C(=O)c2ccco2)c(C)c1 (stereo not given in full)	none
CCOC(=O)N1CCN(S(=O)(=O)c2ccc(C(=O)N(CCCN(C)C)c3nc4ccc(CC)cc4s3)cc2)CC1	none
Cc1cc(F)c(F)c(C(=O)N2CCCCC2C)c1Cl (stereo not given)	Apaf1 activ -116 | Rh110 interf act inactive | Apaf-1 act conf inactive
CCN1C(=NCCc2ccc(Br)cc2)N[C@@H](c2ccccc2)[C@H](C(=O)OC)[C@H]1C	none
CC(=O)[C@@H]1[C@@H]2C(=O)N(Cc3ccccc3)C(=O)[C@@H]2C2c3ccccc3C=CN21 (stereo not given in full)	none
Cc1ccc(C(=O)N2CCCN(c3nc4cc5c(cc4cc3C#N)OCO5)CC2)cc1	none
CC[C@@H](C)[C@H](CNC)NC[C@@H](Cc1cccc2ccccc12)NCCc1cccc(C(F)(F)F)c1	none
C/C(=C\C(=S)Nc1ccccc1)Nc1ccc2ccccc2c1	none
CCOC(=O)C1=C(C)Nc2nc(SCC)nn2C1c1ccc(OC)cc1 (stereo not given)	Apaf1 activ -56 | Rh110 interf act inactive | Apaf-1 act conf inactive
COC(=O)c1cccc(C23CC4(C2)[C@H](CN(CC2CCCCC2)[C@@H]4c2ccccc2)C3c2ccccc2)c1 (stereo not given in full)	none
COc1cc2c(C#N)c(N3CCCC3)nc(N)c2c(N)n1	none
COc1cc(/C=C2/C(=O)N(c3ccc([N+](=O)[O-])cc3)N=C2N2CCOCC2)ccc1O	none

Compound activity: PubChem BioAssay, Sanford-Burnham Center for Chemical Genomics
